Measurements reported in ChEMBL document CHEMBL1123436, “Comparative toxicities and analgesic activities of three monomethylated analogues of acetaminophen” (J Med Chem, 1986).
Where “and” joins values, the source holds several entries; their conditions need not be identical. Equal entries are not always repeated.

Legend:
[1] = tested on: Mus musculus; assay: Time course of Distribution of Radioactivity in Mice Liver after 3 mmol/kg dose of the Compound after 1 h; assay type: ADME, organism-based; conditions: in vivo
Summary of the method: (§1)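 Groups of 12 mice given [acetyl-14C]-labelled drug ip, 3 mmol/kg (0.45 mCi/mmol), housed individually with urine/feces separation. Four killed at each of 1, 3 and 24 h by exsanguination. Tissues (~100 mg) digested in Soluene 350; blood digested and peroxide-bleached; feces freeze-dried, rehydrated, digested and bleached. Scintillation counting; nmol equiv/mg tissue or per mL blood/urine, means ± SE (N = 4).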

[2] = tested on: Mus musculus; assay: Hepatotoxicity in Swiss-Webster Mice Caused by compound at 1000 mg/kg (i.p.) dose; 5/10; conditions: route intraperitoneal
[3] = tested on: Mus musculus; assay: Time course of Distribution of Radioactivity in Mice brain after 3 mmol/kg dose of the Compound after 1 h; assay type: ADME, organism-based; conditions: in vivo; summary of the method: as §1
[4] = tested on: Mus musculus; assay: Time course of Distribution of Radioactivity in Mice blood after 3 mmol/kg dose of the Compound after 1 h; assay type: ADME, organism-based; conditions: in vivo; summary of the method: as §1
[5] = tested on: Mus musculus; assay: Time course of Distribution of Radioactivity in Mice blood after 3 mmol/kg dose of the Compound after 3 h; assay type: ADME, organism-based; conditions: in vivo; summary of the method: as §1
[6] = tested on: Mus musculus; assay: (§2) Hepatotoxicity in Swiss-Webster Mice Caused by compound at 500 mg/kg (i.p.) dose; assay type: functional, organism-based; design: dose 500 mg/kg
Summary of the method: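 Male Swiss-Webster mice (20 g), groups of 10, dosed ip in saline; some groups pretreated with phenobarbital (80 mg/kg ip at 72, 60, 48, 24 h), cobaltous chloride (30 mg/kg ip at 48, 36, 24, 12 h) or neat piperonyl butoxide (1360 mg/kg ip, 30 min before). Survivors killed at 24 h; plasma ALT measured, liver H&E sections scored for necrosis; means ± SE.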

[7] = tested on: Mus musculus; assay: Time course of Distribution of Radioactivity in Mice Urine after 3 mmol/kg dose of the Compound after 1 h; assay type: ADME, organism-based; conditions: in vivo; summary of the method: as §1
[8] = tested on: Mus musculus; assay: Time course of Distribution of Radioactivity in Mice brain after 3 mmol/kg dose of the Compound after 24 h; assay type: ADME, organism-based; conditions: in vivo; summary of the method: as §1
[9] = tested on: Mus musculus; assay: Time course of Distribution of Radioactivity in Mice spleen after 3 mmol/kg dose of the Compound after 3 h; assay type: ADME, organism-based; conditions: in vivo; summary of the method: as §1
[10] = tested on: Mus musculus; assay: Time course of Distribution of Radioactivity in Mice feces after 3 mmol/kg dose of the Compound after 3 h; assay type: ADME, organism-based; conditions: in vivo; summary of the method: as §1
[11] = tested on: Mus musculus; assay: Urinary Metabolic (3-hydroxy-N-methylacetaminophen) profile in the mouse 24 hr after dose of 3 mmol/kg of the compound; assay type: ADME, organism-based, Urine; conditions: in vivo
[12] = species: Mus musculus; assay: Analgesic activity determined in mice using the Bradykinin-induced Writhing test; assay type: organism-based
Summary of the method: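 Male CD1 mice (15–20 g), test drug given orally 15 min before bradykinin ip (4 μg in 0.2 mL sterile water), then a second bradykinin injection (0.2 μg/0.1 mL) 15 min later. Writhing was scored over the next 10 min, with control groups of 10 mice. ED50 was derived by log-probit analysis from at least five doses, with 95% limits.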

[13] = tested on: Mus musculus; assay: Time course of Distribution of Radioactivity in Mice stomach after 3 mmol/kg dose of the Compound after 24 h; assay type: ADME, organism-based; conditions: in vivo; summary of the method: as §1
[14] = tested on: Mus musculus; assay: Urinary Metabolic (N-methylacetaminophen) profile in the mouse 24 hr after dose of 3 mmol/kg of the compound; assay type: ADME, organism-based, Urine; conditions: in vivo
[15] = tested on: Mus musculus; assay: Time course of Distribution of Radioactivity in Mice brain after 3 mmol/kg dose of the Compound after 3 h; assay type: ADME, organism-based; conditions: in vivo; summary of the method: as §1
[16] = tested on: Mus musculus; assay: Time course of Distribution of Radioactivity in Mice intestine after 3 mmol/kg dose of the Compound after 3 h; assay type: ADME, organism-based; conditions: in vivo; summary of the method: as §1
[17] = tested on: Mus musculus; assay: Urinary Metabolic (3-methoxy-N-methylacetaminophen) profile in the mouse 24 hr after dose of 3 mmol/kg of the compound; assay type: ADME, organism-based, Urine; conditions: in vivo
[18] = tested on: Mus musculus; assay: Time course of Distribution of Radioactivity in Mice kidney after 3 mmol/kg dose of the Compound after 1 h; assay type: ADME, organism-based; conditions: in vivo; summary of the method: as §1
[19] = tested on: Mus musculus; assay: Time course of Distribution of Radioactivity in Mice spleen after 3 mmol/kg dose of the Compound after 1 h; assay type: ADME, organism-based; conditions: in vivo; summary of the method: as §1
[20] = tested on: Mus musculus; assay: Time course of Distribution of Radioactivity in Mice blood after 3 mmol/kg dose of the Compound after 24 h; assay type: ADME, organism-based; conditions: in vivo; summary of the method: as §1
[21] = tested on: Mus musculus; assay: Time course of Distribution of Radioactivity in Mice Urine after 3 mmol/kg dose of the Compound after 3 h; assay type: ADME, organism-based; conditions: in vivo; summary of the method: as §1
[22] = tested on: Mus musculus; assay: Time course of Distribution of Radioactivity in Mice Liver after 3 mmol/kg dose of the Compound after 3 h; assay type: ADME, organism-based; conditions: in vivo; summary of the method: as §1
[23] = tested on: Mus musculus; assay: Time course of Distribution of Radioactivity in Mice lungs/heart after 3 mmol/kg dose of the Compound after 3 h; assay type: ADME, organism-based, Lung; conditions: in vivo; summary of the method: as §1
[24] = tested on: Mus musculus; assay: Time course of Distribution of Radioactivity in Mice feces after 3 mmol/kg dose of the Compound after 24 h; assay type: ADME, organism-based; conditions: in vivo; summary of the method: as §1
[25] = tested on: Mus musculus; assay: Time course of Distribution of Radioactivity in Mice stomach after 3 mmol/kg dose of the Compound after 3 h; assay type: ADME, organism-based; conditions: in vivo; summary of the method: as §1
[26] = tested on: Mus musculus; assay: Time course of Distribution of Radioactivity in Mice lungs/heart after 3 mmol/kg dose of the Compound after 1 h; assay type: ADME, organism-based, Lung; conditions: in vivo; summary of the method: as §1
[27] = tested on: Mus musculus; assay: Time course of Distribution of Radioactivity in Mice kidney after 3 mmol/kg dose of the Compound after 24 h; assay type: ADME, organism-based; conditions: in vivo; summary of the method: as §1
[28] = tested on: Mus musculus; assay: Time course of Distribution of Radioactivity in Mice Liver after 3 mmol/kg dose of the Compound after 24 h; assay type: ADME, organism-based; conditions: in vivo; summary of the method: as §1
[29] = tested on: Mus musculus; assay: Time course of Distribution of Radioactivity in Mice Urine after 3 mmol/kg dose of the Compound after 24 h; assay type: ADME, organism-based; conditions: in vivo; summary of the method: as §1
[30] = tested on: Mus musculus; assay: Time course of Distribution of Radioactivity in Mice kidney after 3 mmol/kg dose of the Compound after 3 h; assay type: ADME, organism-based; conditions: in vivo; summary of the method: as §1
[31] = tested on: Mus musculus; assay: Time course of Distribution of Radioactivity in Mice stomach after 3 mmol/kg dose of the Compound after 1 h; assay type: ADME, organism-based; conditions: in vivo; summary of the method: as §1
[32] = tested on: Mus musculus; assay: Time course of Distribution of Radioactivity in Mice lungs/heart after 3 mmol/kg dose of the Compound after 24 h; assay type: ADME, organism-based, Lung; conditions: in vivo; summary of the method: as §1
[33] = tested on: Mus musculus; assay: Time course of Distribution of Radioactivity in Mice intestine after 3 mmol/kg dose of the Compound after 24 h; assay type: ADME, organism-based; conditions: in vivo; summary of the method: as §1
[34] = tested on: Mus musculus; assay: Time course of Distribution of Radioactivity in Mice feces after 3 mmol/kg dose of the Compound after 1 hr; assay type: ADME, organism-based; conditions: in vivo; summary of the method: as §1
[35] = tested on: Mus musculus; assay: Urinary Metabolic (Acetaminophen) profile in the mouse 24 h after dose of 3 mmol/kg of the compound; assay type: ADME, organism-based, Urine; conditions: in vivo
[36] = tested on: Mus musculus; assay: Time course of Distribution of Radioactivity in Mice intestine after 3 mmol/kg dose of the Compound after 1 h; assay type: ADME, organism-based; conditions: in vivo; summary of the method: as §1
[37] = tested on: Mus musculus; assay: Hepatotoxicity in Swiss-Webster Mice Caused by compound at 500 mg/kg (i.p.) dose; 9/10; assay type: functional; conditions: route intraperitoneal
Summary of the method: (§3)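 Male Swiss-Webster mice (20 g), groups of 10, were given a single ip dose of drug in saline with no pretreatment. Survivors were decapitated at 24 h and counted. Plasma ALT was measured, and liver sections (formalin-fixed, paraffin, H&E) were scored for necrosis severity in survivors. Values are means ± SE.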

[38] = tested on: Mus musculus; assay: as §2; assay type: functional; conditions: route intraperitoneal; summary of the method: as §3
[39] = tested on: Mus musculus; assay: Time course of Distribution of Radioactivity in Mice spleen after 3 mmol/kg dose of the Compound after 24 h; assay type: ADME, organism-based; conditions: in vivo; summary of the method: as §1

CC(=O)N(C)c1ccc(O)cc1
Radioactivity [1]: 3.16 nM equiv (mg of tissue)-1 | Survivors at 24 h [2]: 5 | Radioactivity [3]: 1.03 nM equiv (mg of tissue)-1 | Radioactivity [4]: 1855 nM equiv (ml of blood)-1 | Radioactivity [5]: 501 nM equiv (ml of blood)-1 | Plasma ALT at 24 h [6]: 27 mU ml-1 and 32 mU ml-1 | Radioactivity [7]: 7.67 nM equiv (ml of urine)-1 | Radioactivity [8]: 0.01 nM equiv (mg of tissue)-1 | Radioactivity [9]: 0.13 nM equiv (mg of tissue)-1 | Radioactivity [10]: 3.17 nM equiv mg-1 | Administered dose [11]: 0.6% | ED50 [12]: > 200 mg/kg | Radioactivity [13]: 0.08 nM equiv (mg of tissue)-1 | Administered dose [14]: 78.9% | Radioactivity [15]: 0.05 nM equiv (mg of tissue)-1 | Radioactivity [16]: 1.52 nM equiv (mg of tissue)-1 | Administered dose [17]: 13.7% | Radioactivity [18]: 3.73 nM equiv (mg of tissue)-1 | Radioactivity [19]: 1.58 nM equiv (mg of tissue)-1 | Radioactivity [20]: 14.6 nM equiv (ml of blood)-1 | Radioactivity [21]: 3200 nM equiv (ml of urine)-1 | Radioactivity [22]: 0.6 nM equiv (mg of tissue)-1 | Radioactivity [23]: 0.13 nM equiv (mg of tissue)-1 | Radioactivity [24]: 74.5 nM equiv mg-1 | Radioactivity [25]: 0.87 nM equiv (mg of tissue)-1 | Radioactivity [26]: 1.78 nM equiv (mg of tissue)-1 | Radioactivity [27]: 0.05 nM equiv (mg of tissue)-1 | Radioactivity [28]: 0.05 nM equiv (mg of tissue)-1 | Radioactivity [29]: 6978 nM equiv (ml of urine)-1 | Radioactivity [30]: 0.49 nM equiv (mg of tissue)-1 | Radioactivity [31]: 0.21 nM equiv (mg of tissue)-1 | Radioactivity [32]: 0.03 nM equiv (mg of tissue)-1 | Radioactivity [33]: 0.61 nM equiv (mg of tissue)-1 | Radioactivity [34]: 0.03 nM equiv mg-1 | Administered dose [35]: 1.9% | Radioactivity [36]: 2.17 nM equiv (mg of tissue)-1 | Survivors at 24 h [37]: 9 | Hepatic necrosis in survivors [38]: 0 | Radioactivity [39]: 0.03 nM equiv (mg of tissue)-1
